According to ChEMBL document CHEMBL1121813, “Dihydrochalcone sweeteners. A study of the atypical temporal phenomena” (1981):

Experiments:
[1] = species: Homo sapiens; assay: Sour character at a concentration of 1090 ppm (mean value); format: functional
[2] = species: Homo sapiens; assay: Sweet character at a concentration of 1090 ppm (mean value); format: functional
[3] = species: Homo sapiens; assay: Intensity calculated on a weight basis relative to an 85500 ppm sucrose solution at a concentration of 1090 ppm (mean value); format: functional
Outline: (§1)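 Trained human panel tasted aqueous solutions of purity-checked (≥95 weight percent) compounds cleared for mutagenicity and mouse oral toxicity. Weight-basis intensity I_w = perceived intensity × (85500 ppm sucrose / compound concentration in ppm). The mean is reported with 2S_m limits; data deviating excessively at 95% confidence were rejected by the t-value method.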

[4] = species: Homo sapiens; assay: Experimentally determined perceived intensity of compound at a concentration of 1090 ppm (mean value); format: functional
Outline: (§2)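 Trained human sensory panel of judges tasted aqueous solutions of the compound. Samples had to be ≥95 weight % pure (HPLC, proton titration, Karl Fischer), non-mutagenic in five Salmonella typhimurium strains with and without microsomal activation, and non-toxic in a single-oral-dose mouse test. Perceived intensity (Ip) was read from time–intensity curves at 4- or 6-s intervals and averaged. Outliers at the 95% level were rejected by t-value. Values reported as mean (2Sm).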

[5] = species: Homo sapiens; assay: Salty character at a concentration of 1090 ppm (mean value); format: functional
[6] = species: Homo sapiens; assay: Number of taste judgments per compound; format: functional
[7] = species: Homo sapiens; assay: Intensity calculated on a molar basis relative to a 0.25 M sucrose solution at a concentration of 1090 ppm (mean value); format: functional
Outline: (§3)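 Trained human judges tasted aqueous solutions of the test compound; compounds were first required to be ≥95 weight percent pure and free of mutagenicity (five Salmonella typhimurium strains, ± microsomal activation) and of single oral dose mouse toxicity. Molar intensity I_m = perceived intensity × (0.25 M sucrose / compound molar concentration). The mean is reported with 2S_m limits; outliers were rejected at 95% confidence by t-value.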

[8] = species: Homo sapiens; assay: Percentage of judgments reporting an aftertaste at a concentration of 1090 ppm; format: functional
Outline: (§4)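 Trained judges tasted aqueous solutions of the compounds, which had to be ≥95 weight percent pure and to have passed mutagenicity and single oral dose toxicity screening. The value is the percentage of panel judgments reporting an aftertaste. Where given, its character is recorded as sweet, bitter or bitter-sweet.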

[9] = species: Homo sapiens; assay: Bitter character at a concentration of 1090 ppm (mean value); format: functional
Outline: (§5)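 Trained human panel tasted aqueous solutions. Each judge reported whether there was an aftertaste and its character (sweet, bitter or bitter-sweet). The value is the percentage of judgments reporting a bitter aftertaste.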

[10] = species: Homo sapiens; assay: Other taste character at a concentration of 1090 ppm (mean value); format: functional
Outline: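 Trained human panel tasted aqueous solutions of each compound. Aftertaste is scored as the percentage of judgments reporting one, with its character coded sweet (s), bitter (b) or bitter-sweet (bs).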

[11] = species: Homo sapiens; assay: Sweet / Bitter character at a concentration of 1090 ppm (mean value); format: functional
[12] = species: Homo sapiens; assay: Experimentally determined perceived intensity of compound at a concentration of 2000 ppm (mean value); format: functional; outline: as §2
[13] = species: Homo sapiens; assay: Percentage of judgments reporting an aftertaste at a concentration of 2000 ppm and character thereof; format: functional; outline: as §4
[14] = species: Homo sapiens; assay: Sweet / Bitter character at a concentration of 90 ppm (mean value); 91/9
[15] = species: Homo sapiens; assay: Intensity calculated on a weight basis relative to an 85500 ppm sucrose solution at a concentration of 90 ppm (mean value); format: functional; outline: as §1
[16] = species: Homo sapiens; assay: Sour character at a concentration of 90 ppm (mean value); format: functional
[17] = species: Homo sapiens; assay: Other taste character at a concentration of 90 ppm (mean value); format: functional
Outline: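 Trained human sensory panel (Swartz method) tasted dilute aqueous solutions of the compounds, which had to be ≥95 weight percent pure and free of mutagenicity and toxicity. Taste character is reported as the mean value with 2S_m limits. Data deviating excessively at the 95% confidence level were rejected by the t-value method.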

[18] = species: Homo sapiens; assay: Experimentally determined perceived intensity of compound at a concentration of 90 ppm (mean value); format: functional; outline: as §2
[19] = species: Homo sapiens; assay: Bitter character at a concentration of 90 ppm (mean value); format: functional; outline: as §5
[20] = species: Homo sapiens; assay: Percentage of judgments reporting an aftertaste at a concentration of 90 ppm and character thereof; format: functional
[21] = species: Homo sapiens; assay: Sweet character at a concentration of 90 ppm (mean value); format: functional
[22] = species: Homo sapiens; assay: Salty character at a concentration of 90 ppm (mean value); format: functional
[23] = species: Homo sapiens; assay: Intensity calculated on a molar basis relative to a 0.25 M sucrose solution at a concentration of 90 ppm (mean value); format: functional; outline: as §3
[24] = species: Homo sapiens; assay: Experimentally determined perceived intensity of compound at a concentration of 1000 ppm (mean value); format: functional; outline: as §2
[25] = species: Homo sapiens; assay: Percentage of judgments reporting an aftertaste at a concentration of 1000 ppm and character thereof; format: functional; outline: as §4

COc1ccc(C2CC(=O)c3c(O)cc(OCCCS(=O)(=O)[O-])cc3O2)cc1O.[K+] (stereo not drawn)
Taste character [1]: 0
Taste character [2]: 75
IW [3]: 40
IP [4]: 0.5
Taste character [5]: 0
Judgments [6]: 1
IM [7]: 50
Judgments [8]: 0
Taste character [9]: 25
Taste character [10]: 0
Taste character [11]: 75

COc1ccc(CCC(=O)c2c(O)cc(OC(CC(O)CO)C(=O)[O-])cc2O)cc1O.[Na+] (stereo not drawn)
IP [12]: 0
Judgments [13]: 0
Judgments [6]: 1

COc1ccc(CCC(=O)c2c(O)cc(O)cc2O)cc1O
Taste character [14]: 91
IW [15]: 850
Taste character [16]: 0
Taste character [17]: 4
Judgments [6]: 10
IP [18]: 0.89
Taste character [19]: 8
Judgments [20]: 70
Taste character [21]: 83
Taste character [22]: 5
IM [23]: 750

CNc1ccc(CCC(=O)c2c(O)cc(OCC(=O)[O-])cc2O)cc1O.[Na+]
IP [12]: 0
Judgments [13]: 0
Judgments [6]: 1

COc1ccc(/C=C/C(=O)c2ccc(OCC(=O)[O-])cc2O)cc1O.[Na+]
IP [12]: 0
Judgments [6]: 1

COc1ccc(CNC(=O)c2c(O)cc(O)cc2O)cc1O
Judgments [6]: 1
IP [24]: 0
Judgments [25]: 0
